Measured values: ChEMBL document CHEMBL3758154, “Rotenoids, Flavonoids, and Chalcones from the Root Bark of Millettia usaramensis” (J Nat Prod, 2015)
pIC50: −log10 of the molar value.

Legend:
MDA-MB-231 = assay: Cytotoxicity against human MDA-MB-231 cells assessed as cell viability after 72 hrs by Alamar Blue assay; format: functional, cell-based; details: MDA-MB-231, 72 h
How it was run: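 MDA-MB-231 cells in DMEM with 10% FBS, 2 mM L-glutamine, penicillin and streptomycin were seeded at 10 000 cells/well and grown 24 h. Medium was replaced with drug or vehicle (0.1% or 1.0% DMSO) for 72 h. Viability was read by Alamar Blue absorbance at 570 nm (600 nm reference) as % of vehicle control, from six replicates in at least six independent experiments.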

Plasmodium falciparum [1] = assay: Antiplasmodial activity against chloroquine-sensitive Plasmodium falciparum 3D7 assessed as inhibition of parasite growth at 100 uM after 72 hrs by DAPI staining-based confocal microscopic analysis; format: functional; details: 3D7, 72 h
Plasmodium falciparum [2] = assay: Antiplasmodial activity against chloroquine-resistant Plasmodium falciparum Dd2 assessed as inhibition of parasite growth at 100 uM after 72 hrs by DAPI staining-based confocal microscopic analysis; format: functional; details: Dd2, 72 h
Plasmodium falciparum [3] = assay: Antiplasmodial activity against chloroquine-resistant Plasmodium falciparum Dd2 assessed as inhibition of parasite growth after 72 hrs by DAPI staining-based confocal microscopic analysis; format: functional, organism-based; details: Dd2, 72 h
How it was run: (§1)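 Sorbitol-synchronized asexual P. falciparum in human O+ erythrocytes (RPMI, Hepes, hypoxanthine, 5% human serum, AlbuMAX II), ring stage at 2% parasitemia, 0.3% hematocrit. Three-step log dilutions from 40 μM top, 0.4% DMSO final. 72 h at 37 °C, 5% CO2. Saponin/Triton X/EDTA/DAPI stain overnight, confocal imaging counts parasites.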

Plasmodium falciparum [4] = assay: Antiplasmodial activity against chloroquine-sensitive Plasmodium falciparum 3D7 assessed as inhibition of parasite growth after 72 hrs by DAPI staining-based confocal microscopic analysis; format: functional, organism-based; details: 3D7, 72 h; how it was run: as §1
[5] = Cytotoxicity against HEK293 cells assessed as cell viability at 20 uM after 72 hrs by resazurin-based plate reader analysis; details: human, read-out: Activity
[6] = Cytotoxicity against HEK293 cells assessed as cell viability at 40 uM after 72 hrs by resazurin-based plate reader analysis; details: human, read-out: Activity
How it was run: (§2)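 HEK293 cells grown in DMEM with 10% FCS, seeded at 2000 cells/well and left overnight to adhere at 37 °C, 5% CO2. Compounds were tested at a final 40 μM in 0.4% DMSO. After 72 h exposure, 44 μM resazurin in serum-free DMEM was added for 4−6 h and fluorescence read at 530/595 nm. Growth was normalised to 5 μM puromycin and 0.4% DMSO controls, with IC50 from variable-slope nonlinear regression.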

HEK293 = assay: Cytotoxicity against HEK293 cells assessed as cell viability after 72 hrs by resazurin-based plate reader analysis; details: Homo sapiens, HEK293, 72 h; how it was run: as §2
Plasmodium falciparum [7] = assay: Antiplasmodial activity against chloroquine-resistant Plasmodium falciparum Dd2 assessed as inhibition of parasite growth at 40 uM after 72 hrs by DAPI staining-based confocal microscopic analysis; format: functional; details: Dd2, 72 h; how it was run: as §1

| Compound | pIC50 (MDA-MB-231) | pIC50 (Plasmodium falciparum [3]) | pIC50 (Plasmodium falciparum [4]) | also measured |
| --- | --- | --- | --- | --- |
| O=C1c2ccc3c(c2O[C@@H]2COc4cc5c(cc4[C@@]12O)OCO5)OCO3 | 4.06 |  |  | inhibition at 100 µM (Plasmodium falciparum [1]): 99%; inhibition at 100 µM (Plasmodium falciparum [2]): 90% |
| CC1(C)C=Cc2c(ccc3c2O[C@@H]2COc4cc5c(cc4[C@]2(O)C3=O)OCO5)O1 | 4.21 |  |  |  |
| COc1ccc2c(c1CC=C(C)C)O[C@@H]1COc3cc4c(cc3[C@@]1(O)C2=O)OCO4 | 4.59 |  |  |  |
| O[C@@H]1c2ccc3c(c2O[C@@H]2COc4cc5c(cc4[C@@]12O)OCO5)OCO3 | < 3.55 |  |  |  |
| COc1cc2c(cc1-c1coc3c4c(ccc3c1=O)OC(C)(C)C=C4)OCO2 |  |  |  | inhibition at 100 µM (Plasmodium falciparum [1]): 94%; inhibition at 100 µM (Plasmodium falciparum [2]): 81% |
| CC1(C)C=Cc2c(ccc3c2O[C@@H]2COc4cc5c(cc4[C@@]2(O)C3=O)OCO5)O1 | 4.00 |  |  | inhibition at 100 µM (Plasmodium falciparum [1]): 28%; inhibition at 100 µM (Plasmodium falciparum [2]): 29% |
| CC(C)=CCC/C(C)=C/COc1ccc(/C=C/C(=O)c2ccc(O)cc2O)cc1 |  | 5.16 | 5.44 |  |
| CC(C)=CCC/C(C)=C/COc1ccc(/C=C/CO)cc1 | 3.68 |  |  |  |
| CC(C)=CCC/C(C)=C/COc1ccc(C(=O)/C=C/c2ccc(O)cc2)c(O)c1 | 3.90 |  |  |  |
| C[C@H]1[C@@H](O)O[C@@H]2O[C@@]3(C)CC[C@H]4[C@H](C)CC[C@@H]1[C@@]24OO3 [ARTENIMOL] |  | 9.84 | 10.00 | viability at 72 h, 20 µM [5]: 50%; viability at 72 h, 40 µM [6]: 54% |
| C[C@H]1[C@H](OC(=O)CCC(=O)O)O[C@@H]2O[C@@]3(C)CC[C@H]4[C@H](C)CC[C@@H]1[C@@]24OO3 [ARTESUNATE] |  | 9.35 | 9.30 | viability at 72 h, 20 µM [5]: 73% |
| CCN(CC)CCCC(C)Nc1ccnc2cc(Cl)ccc12 (configuration not stated) [CHLOROQUINE] |  |  |  | viability at 72 h, 40 µM [6]: 51% |
| COc1ccc(C[C@H](N)C(=O)N[C@H]2[C@@H](O)[C@H](n3cnc4c(N(C)C)ncnc43)O[C@@H]2CO)cc1 [PUROMYCIN] |  | 7.34 | 7.64 | pIC50 (HEK293): 6.44 |
| CCc1nc(N)nc(N)c1-c1ccc(Cl)cc1 [PYRIMETHAMINE] |  |  |  | inhibition at 40 µM (Plasmodium falciparum [7]): 62%; viability at 72 h, 40 µM [6]: 75% |
| COc1ccc2nc3cc(Cl)ccc3c(Nc3cc(CN4CCCC4)c(O)c(CN4CCCC4)c3)c2n1 [PYRONARIDINE] |  | 8.12 | 8.44 |  |
| COc1cc2c(cc1OC)[C@]1(O)C(=O)c3ccc4c(c3O[C@@H]1CO2)C=CC(C)(C)O4 [TEPHROSIN] |  | 4.92 | 4.88 |  |
